Test results published in article PMC7668563 (International journal of molecular biology (Edmond, Okla.), 2020).
Like-named read-outs stand apart in the source and are kept apart here.

Legend:
[1] = biological target: T1, apo-human transferrin (apo-hTf) (Homo sapiens, UniProt P02787); test: Far-UV circular dichroism titration of apo-hTf, secondary structure content
In short: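 Apo-hTf (4.0×10−7 mol L−1) in 2 mM Tris-HCl pH 7.4 was titrated with a 1.0×10−3 mol L−1 stock of test compound in Tris-HCl/2% DMSO, to final 0–2.4×10−6 mol L−1. Far-UV CD was recorded from 190–250 nm under nitrogen in a 1.0 cm cell: six scans at 100 nm/min. Baseline was buffer ± DMSO at room temperature. α-Helix was derived from MRE at 208 nm; β-sheet and random coil by the CD-RRG method.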

[2] = system: human breast adenocarcinoma cell line, MCF-7; test: MTT cell viability assay on MCF-7, 72 h exposure; type: cell-based; settings: read-out: IC50 (±SD), MCF-7, MCF-7, 72 h of exposure
In short: (§1)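 HT-29 was grown in McCoy's 5A with 10% FBS. MCF-7 was grown in MEM with 10% FBS and 0.01 mg/mL insulin. Both were kept at 37°C, 5% CO2, trypsinized at 70–80% confluency and seeded at 1.5×10^4 cells/well for 24 h. Cells were then exposed for 72 h to test compound in 5% DMSO/95% medium, with DMSO-medium controls. MTT was added as a 2.67 mg/mL solution for 2 h. Formazan was dissolved in 10% Triton X-100/isopropanol and read at A570 minus A620. IC50 came from a sigmoidal fit of viability vs log concentration, eight replicas, triplicate, ±SD.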

[3] = biological target: T1, apo-human transferrin (apo-hTf); test: UV-Vis absorbance titration of apo-hTf; type: binding; settings: for Ka at 280 nm: absorbance at 280 nm; for Association constants, Ka, 280 nm: absorbance of apo-hTf at 280 nm
[4] = biological target: T1, apo-human transferrin (apo-hTf); test: Fluorescence resonance energy transfer; type: binding; settings: for Förster critical energy transfer distance R0 / binding distance r (donor-acceptor): k^2=2/3, n=1.336, ØD=0.118; for efficiency of energy transfer E: room temperature, 1.0×10^−5 mol L^−1 each
In short: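 Emission spectrum of 1.0×10−5 mol L−1 apo-hTf and absorption spectrum of 1.0×10−5 mol L−1 test compound were recorded in 20 mM Tris-HCl pH 7.4 at room temperature, 260–450 nm, and their spectral overlap determined. E was calculated from apo-hTf fluorescence without and with equimolar test compound. R0 and donor–acceptor distance r came from Förster equations.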

[5] = biological target: T1, apo-human transferrin (apo-hTf); test: Fluorescence quenching of apo-hTf; type: binding; settings: for biomolecular quenching rate constant kq: kq=Ksv/τ0; for Stern-Volmer quenching constant Ksv / number of binding sites n: pH 7.4; for quenching association constant Ka: pH 7.4, modified Stern-Volmer
In short: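 Intrinsic fluorescence of apo-hTf in Tris-HCl pH 7.4 was titrated with test compound (Tris-HCl/2% DMSO). Conditions: excitation 280 nm, emission 290–500 nm, slits 10/5 nm, 1.0 cm quartz cell, at 296, 303, 310 and 317 K, triplicate titrations. Intensities were corrected for inner filter effect using absorbances at excitation and emission wavelengths. Ksv came from Stern-Volmer plots of F0/F vs [Q]; kq = Ksv/τ0 (τ0 ~1.0×10−8); Ka and n came from the modified Stern-Volmer equation.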

[6] = system: human colorectal adenocarcinoma cell line, HT-29; test: MTT cell viability assay on HT-29, 72 h exposure; type: cell-based; settings: read-out: IC50 (±SD), HT-29, HT-29, 72 h of exposure
In short: as §1

[7] = biological target: T1, apo-human transferrin (apo-hTf); test: Thermodynamic parameters of apo-hTf complex formation; type: binding; settings: for ∆H° / ∆S°: pH 7.4, from Ksv at 296-317 K
In short: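 Ksv values were obtained from apo-hTf fluorescence quenching at pH 7.4 at 296, 303, 310 and 317 K. ΔH°, ΔS° and ΔG° were derived from linear regression of ln(Ksv) vs 1/T (Van't Hoff equation).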

[8] = biological target: T1, apo-human transferrin (apo-hTf); settings: cited from earlier work; for Ka: Cp2VCl2 bound to apo-hTf
[9] = apo-hTf:Cp2VCl2 complex, ref Zhang et al. 64

T1 sequence (P02787 20-698): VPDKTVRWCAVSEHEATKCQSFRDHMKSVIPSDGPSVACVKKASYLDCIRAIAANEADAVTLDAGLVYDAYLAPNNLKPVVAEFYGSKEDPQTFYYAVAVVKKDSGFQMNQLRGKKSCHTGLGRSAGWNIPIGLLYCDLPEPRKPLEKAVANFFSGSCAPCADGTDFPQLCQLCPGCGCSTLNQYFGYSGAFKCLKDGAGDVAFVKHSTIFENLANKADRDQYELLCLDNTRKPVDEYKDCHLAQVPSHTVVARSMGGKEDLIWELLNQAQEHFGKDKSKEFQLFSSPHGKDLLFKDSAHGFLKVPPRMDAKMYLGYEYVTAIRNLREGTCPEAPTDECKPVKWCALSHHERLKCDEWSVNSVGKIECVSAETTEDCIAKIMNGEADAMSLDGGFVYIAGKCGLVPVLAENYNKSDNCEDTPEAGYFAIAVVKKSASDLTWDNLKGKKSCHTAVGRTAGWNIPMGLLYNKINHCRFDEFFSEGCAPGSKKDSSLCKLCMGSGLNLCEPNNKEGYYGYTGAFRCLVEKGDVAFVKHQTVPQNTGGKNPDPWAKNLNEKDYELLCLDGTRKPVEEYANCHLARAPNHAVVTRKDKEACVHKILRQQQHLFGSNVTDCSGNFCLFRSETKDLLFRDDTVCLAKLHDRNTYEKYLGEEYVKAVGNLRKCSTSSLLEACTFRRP

In the case of [Cl-].[Cl-].[V+4].c1cc[cH-]c1.c1cc[cH-]c1 [Cp2VCl2], the “other secondary structure content of apo-hTf” value ([1]; compound concentration 0.4 (M)) is reported as 20%, the “random coil content of apo-hTf” value ([1]; compound concentration 0.4 (M)) is reported as 33.7% and the “α-helix content of apo-hTf” value ([1]; compound concentration 0.4 (M)) is reported as 28.4%. The “β-sheet content of apo-hTf” value ([1]; compound concentration 0.4 (M)) was 17.9%, the “other secondary structure content of apo-hTf” value ([1]; compound concentration 0.8 (M)) was 20.1% and the “random coil content of apo-hTf” value ([1]; compound concentration 0.8 (M)) was 33.9%. For the same compound, the “α-helix content of apo-hTf” value ([1]; compound concentration 0.8 (M)) was 27.9%, the “β-sheet content of apo-hTf” value ([1]; compound concentration 0.8 (M)) was 18.1% and the “other secondary structure content of apo-hTf” value ([1]; compound concentration 1.2 (M)) was 20.4%. The “random coil content of apo-hTf” value ([1]; compound concentration 1.2 (M)) was 34.1%, the “α-helix content of apo-hTf” value ([1]; compound concentration 1.2 (M)) was 27.2% and the “β-sheet content of apo-hTf” value ([1]; compound concentration 1.2 (M)) was 18.3%. For the same compound, the “other secondary structure content of apo-hTf” value ([1]; compound concentration 1.6 (M)) was 20.7%, the “random coil content of apo-hTf” value ([1]; compound concentration 1.6 (M)) was 34.3% and the “α-helix content of apo-hTf” value ([1]; compound concentration 1.6 (M)) was 26.5%. For the same compound, the “β-sheet content of apo-hTf” value ([1]; compound concentration 1.6 (M)) was 18.5%, the “other secondary structure content of apo-hTf” value ([1]; compound concentration 2 (M)) was 20.8% and the “random coil content of apo-hTf” value ([1]; compound concentration 2 (M)) was 34.5%. The “α-helix content of apo-hTf” value ([1]; compound concentration 2 (M)) was 25.8%, the “β-sheet content of apo-hTf” value ([1]; compound concentration 2 (M)) was 18.9% and the “other secondary structure content of apo-hTf” value ([1]; compound concentration 2.4 (M)) was 21.1%. The “random coil content of apo-hTf” value ([1]; compound concentration 2.4 (M)) was 34.6%, the “α-helix content of apo-hTf” value ([1]; compound concentration 2.4 (M)) was 25.1% and the “β-sheet content of apo-hTf” value ([1]; compound concentration 2.4 (M)) was 19.2%. For the same compound, the IC50 [2] was 50 µM, the “Ka at 280 nm” value [3] was 3240 M⁻¹ and the “Ka at 361 nm” value ([3]; absorbance at 361 nm) was 2670 M⁻¹. For the same compound, the “Association constants, Ka, 280 nm” value ([3]; pH 7.4) was 3.24 10^3 M^−1, the “Association constants, Ka, 361 nm” value ([3]; absorbance of apo-hTf at 361 nm, pH 7.4) was 2.67 10^3 M^−1 and the “Förster critical energy transfer distance R0” value [4] was 1.78 nm. For the same compound, the “binding distance r (donor-acceptor)” value [4] was 2.08 nm, the “efficiency of energy transfer E” value [4] was 0.281 and the “biomolecular quenching rate constant kq” value ([5]; 296 K) was 3.564e+12 M⁻¹ s⁻¹. The “Stern-Volmer quenching constant Ksv” value ([5]; 296 K) was 35640 M⁻¹, the “number of binding sites n” value ([5]; 296 K) was 1.23 and the “quenching association constant Ka” value ([5]; 296 K) was 444400 M⁻¹. The “biomolecular quenching rate constant kq” value ([5]; 303 K) was 4.085e+12 M⁻¹ s⁻¹, the “Stern-Volmer quenching constant Ksv” value ([5]; 303 K) was 40850 M⁻¹ and the “number of binding sites n” value ([5]; 303 K) was 1.2. For the same compound, the “quenching association constant Ka” value ([5]; 303 K) was 337500 M⁻¹, the “biomolecular quenching rate constant kq” value ([5]; 310 K) was 4.26e+12 M⁻¹ s⁻¹ and the “Stern-Volmer quenching constant Ksv” value ([5]; 310 K) was 42600 M⁻¹. The “number of binding sites n” value ([5]; 310 K) was 1.16, the “quenching association constant Ka” value ([5]; 310 K) was 240500 M⁻¹ and the “biomolecular quenching rate constant kq” value ([5]; 317 K) was 4.936e+12 M⁻¹ s⁻¹. The “Stern-Volmer quenching constant Ksv” value ([5]; 317 K) was 49360 M⁻¹, the “number of binding sites n” value ([5]; 317 K) was 1.11 and the “quenching association constant Ka” value ([5]; 317 K) was 159800 M⁻¹. For the same compound, the IC50 [6] was 33 µM, the “∆G°” value ([7]; 296 K) was -6.169 kcal/mol and the “∆G°” value ([7]; 303 K) was -6.379 kcal/mol. For the same compound, the “∆G°” value ([7]; 310 K) was -6.587 kcal/mol, the “∆G°” value ([7]; 317 K) was -6.797 kcal/mol and the “∆H°” value [7] was 2.713 kcal/mol. The “∆S°” value [7] was 125.52 J/mol K, the Ka ([8]; ref Du et al. 63) was 137000 M⁻¹ and the Ka ([8]; ref Zhang et al. 64) was 32800 M⁻¹. For the same compound, the Ksv [8, 9] was 30400 M⁻¹ and the kq [8, 9] was 3.04e+12 M⁻¹ s⁻¹.

With C1CCCC1.C1CCCC1.[Cl][Nb][Cl] [Cp2NbCl2] the “other secondary structure content of apo-hTf” value ([1]; compound concentration 0.4 (M)) was 19.5%, the “random coil content of apo-hTf” value ([1]; compound concentration 0.4 (M)) was 33.8% and the “α-helix content of apo-hTf” value ([1]; compound concentration 0.4 (M)) was 29%. The “β-sheet content of apo-hTf” value ([1]; compound concentration 0.4 (M)) was 17.7%, the “other secondary structure content of apo-hTf” value ([1]; compound concentration 0.8 (M)) was 19.4% and the “random coil content of apo-hTf” value ([1]; compound concentration 0.8 (M)) was 34%. The “α-helix content of apo-hTf” value ([1]; compound concentration 0.8 (M)) was 28.7%, the “β-sheet content of apo-hTf” value ([1]; compound concentration 0.8 (M)) was 17.9% and the “other secondary structure content of apo-hTf” value ([1]; compound concentration 1.2 (M)) was 19.7%. The “random coil content of apo-hTf” value ([1]; compound concentration 1.2 (M)) was 34.2%, the “α-helix content of apo-hTf” value ([1]; compound concentration 1.2 (M)) was 27.6% and the “β-sheet content of apo-hTf” value ([1]; compound concentration 1.2 (M)) was 18.5%. The “other secondary structure content of apo-hTf” value ([1]; compound concentration 1.6 (M)) was 19.8%, the “random coil content of apo-hTf” value ([1]; compound concentration 1.6 (M)) was 34.4% and the “α-helix content of apo-hTf” value ([1]; compound concentration 1.6 (M)) was 26.9%. The “β-sheet content of apo-hTf” value ([1]; compound concentration 1.6 (M)) was 18.9%, the “other secondary structure content of apo-hTf” value ([1]; compound concentration 2 (M)) was 20.2% and the “random coil content of apo-hTf” value ([1]; compound concentration 2 (M)) was 34.6%. For the same compound, the “α-helix content of apo-hTf” value ([1]; compound concentration 2 (M)) was 26.2%, the “β-sheet content of apo-hTf” value ([1]; compound concentration 2 (M)) was 19% and the “other secondary structure content of apo-hTf” value ([1]; compound concentration 2.4 (M)) was 20.4%. The “random coil content of apo-hTf” value ([1]; compound concentration 2.4 (M)) was 34.8%, the “α-helix content of apo-hTf” value ([1]; compound concentration 2.4 (M)) was 25.4% and the “β-sheet content of apo-hTf” value ([1]; compound concentration 2.4 (M)) was 19.4%. For the same compound, the IC50 [2] was 1300 µM, the “Ka at 280 nm” value [3] was 3000 M⁻¹ and the “Association constants, Ka, 280 nm” value ([3]; pH 7.4) was 3 10^3 M^−1. The “Förster critical energy transfer distance R0” value [4] was 2.56 nm, the “binding distance r (donor-acceptor)” value [4] was 3.04 nm and the “efficiency of energy transfer E” value [4] was 0.26. For the same compound, the “biomolecular quenching rate constant kq” value ([5]; 296 K) was 2.523e+12 M⁻¹ s⁻¹, the “Stern-Volmer quenching constant Ksv” value ([5]; 296 K) was 25230 M⁻¹ and the “number of binding sites n” value ([5]; 296 K) was 1.26. The “quenching association constant Ka” value ([5]; 296 K) was 325300 M⁻¹, the “biomolecular quenching rate constant kq” value ([5]; 303 K) was 2.804e+12 M⁻¹ s⁻¹ and the “Stern-Volmer quenching constant Ksv” value ([5]; 303 K) was 28040 M⁻¹. For the same compound, the “number of binding sites n” value ([5]; 303 K) was 1.27, the “quenching association constant Ka” value ([5]; 303 K) was 408100 M⁻¹ and the “biomolecular quenching rate constant kq” value ([5]; 310 K) was 3.056e+12 M⁻¹ s⁻¹. The “Stern-Volmer quenching constant Ksv” value ([5]; 310 K) was 30560 M⁻¹, the “number of binding sites n” value ([5]; 310 K) was 1.28 and the “quenching association constant Ka” value ([5]; 310 K) was 485500 M⁻¹. For the same compound, the “biomolecular quenching rate constant kq” value ([5]; 317 K) was 3.323e+12 M⁻¹ s⁻¹, the “Stern-Volmer quenching constant Ksv” value ([5]; 317 K) was 33230 M⁻¹ and the “number of binding sites n” value ([5]; 317 K) was 1.29. For the same compound, the “quenching association constant Ka” value ([5]; 317 K) was 562300 M⁻¹, the IC50 [6] was 266 µM and the “∆G°” value ([7]; 296 K) was -5.963 kcal/mol. The “∆G°” value ([7]; 303 K) was -6.164 kcal/mol, the “∆G°” value ([7]; 310 K) was -6.362 kcal/mol and the “∆G°” value ([7]; 317 K) was -6.561 kcal/mol. The “∆H°” value [7] was 2.431 kcal/mol and the “∆S°” value [7] was 118.65 J/mol K.
